The record followed here is ChEMBL document CHEMBL1142812, “Synthesis and structure-activity relationship of imidazo[1,2-a]benzimidazoles as corticotropin-releasing factor 1 receptor antagonists” (Bioorg Med Chem Lett, 2005).

In data set [1] the target is T1, Corticotropin-releasing factor receptor 1 (Homo sapiens, UniProt P34998).
T1 sequence (P34998 whole entry): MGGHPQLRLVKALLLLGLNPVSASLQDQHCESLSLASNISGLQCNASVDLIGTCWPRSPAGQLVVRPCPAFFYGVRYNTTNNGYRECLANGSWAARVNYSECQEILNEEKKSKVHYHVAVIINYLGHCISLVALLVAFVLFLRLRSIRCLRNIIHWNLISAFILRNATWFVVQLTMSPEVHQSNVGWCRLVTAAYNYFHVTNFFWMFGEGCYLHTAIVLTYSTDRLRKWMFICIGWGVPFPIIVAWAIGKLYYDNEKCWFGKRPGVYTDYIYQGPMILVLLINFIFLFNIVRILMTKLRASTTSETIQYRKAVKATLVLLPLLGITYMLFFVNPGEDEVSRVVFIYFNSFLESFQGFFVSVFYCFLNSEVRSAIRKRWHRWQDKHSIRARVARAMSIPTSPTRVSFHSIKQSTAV
In words: Binding affinity for human corticotropin releasing factor receptor 1.

Data set [2] in a line: Mean plasma area under curve (dissolved in DMSO) at 10 mg/kg of oral administration in rat was determined. Also on record: dose 10 mg/kg, route oral. It counts as ADME, organism-based. The method in brief:
(§1)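 Rats dosed with the compound at 10 mg/kg orally and 2 mg/kg intravenously, in 10/10/80 Cremophor/DMSO/water. Dosing volumes were 3 mL/kg p.o. and 1 mL/kg i.v. Plasma concentrations were followed over time to derive clearance, volume of distribution, terminal half-life, oral AUC and oral bioavailability.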

Data set [3] can be described thus: Volume of distribution (dissolved in DMSO) at 2 mg/kg of […] administration in rat was determined. As to conditions: in vivo. It counts as ADME, organism-based. On the set-up: dose 2 mg/kg.
Data set [4] can be described thus: Volume of distribution (dissolved in DMSO) at 2 mg/kg of intravenous administration in rat was determined. On the set-up: dose 2 mg/kg, route intravenous. Format: ADME, organism-based. The conditions noted are these: in vivo. Summed up:
as §1

The nature of data set [5]: Plasma clearance (dissolved in DMSO) at 2 mg/kg of intravenous administration in rat was determined. It counts as ADME, organism-based. Also on record: dose 2 mg/kg, route intravenous. Summed up: as §1
A short description of data set [6]: Brain concentration to plasma concentration ratio (dissolved in DMSO) at 2 mg/kg of intravenous administration in rat after 2 h. Format: ADME, organism-based. On the set-up: dose 2 mg/kg, route intravenous. The conditions noted are these: brain and plasma, read-out: B/P. Summed up: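 Compound given intravenously to rats at 2 mg/kg in 10/10/80 Cremophor/DMSO/water at 1 mL/kg. Brain and plasma concentrations were measured at 2 h and expressed as a brain-to-plasma ratio.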

A short description of data set [7]: Bioavailability (dissolved in DMSO) at 10 mg/kg of oral administration in rat was determined. The conditions noted are these: in vivo. Format: ADME, organism-based. Summed up: as §1
Data set [8] can be described thus: Terminal half life (dissolved in DMSO) at 2 mg/kg of intravenous administration in rat was determined. Format: ADME, organism-based. Also on record: dose 2 mg/kg, route intravenous. The conditions noted are these: in vivo. The method in brief: as §1
A short description of data set [9]: Plasma clearance (dissolved in DMSO) at 2 mg/kg of intravenous administration in rat was determined.
A short description of data set [10]: Terminal half life (dissolved in DMSO) at 2 mg/kg of intravenous administration in rat was determined. As to conditions: in vivo.
Data set [11] is described as follows: Maximum peak plasma concentration (dissolved in DMSO) at 10 mg/kg of p.o. administration in rat was determined. As to conditions: po.

The term Ki denotes the dissociation constant of the complex between target and ligand, obtained from inhibition or displacement. Lower therefore signals tighter binding. `Cc1cc(C)c(-n2c3ccccc3n3c(CN(CC4CC4)CC(F)(F)F)c(C(F)(F)F)nc23)c(C)c1` displayed a Ki in [1] of 7.1 nM.
Usually AUC stands for the area under the concentration-time curve, a measure of exposure. The clearance is the rate of elimination divided by the concentration. Higher therefore signals a high capacity for elimination. Broadly, the bioavailability is the share of a dose that reaches the circulation, judged against a reference dose that is usually intravenous. High values mean good availability, low ones poor availability. A word on the half-life: it is how long it takes for the measured level to halve. Read a low half-life as rapid decline. A word on the CL/F: it is clearance divided by bioavailability, as obtained after extravascular dosing. One may read the Cmax as the maximum level reached in the sampled fluid or tissue. In data set [1], `CCCN(Cc1c(C(F)(F)F)nc2n(-c3c(C)cc(C)cc3C)c3ccccc3n12)CC1CC1` showed an inhibition constant Ki of 23 nM. Also, the exposure (AUC) in data set [2] was determined as 11400 ng·h/mL. Moreover, the Vd in data set [3] and in [4] was 0.6 L/kg throughout. The compound further registered a clearance in data set [5] of 5.1 mL/min/kg. In addition, in data set [6], the Kp at 2 h worked out at 0.03. Moreover, the bioavailability in [7] stood at 35%. In addition, the half-life in data set [8] and in data set [10] was 4.1 h in each case. Also, in data set [9], the apparent clearance (CL/F) stood at 5.1 mL/min/kg. The Cmax in data set [11] is 2380 ng/mL.
As to `CCCN(CC1CC1)C(=O)c1c(CC)nc2n(-c3c(C)cc(C)cc3C)c3ccc(F)cc3n12`, in data set [1], the Ki stood at 930 nM.
On the same count and under the same terms, in the case of `CCN(CCC1CC1)Cc1c(C(F)(F)F)nc2n(-c3c(C)cc(C)cc3C)c3ccccc3n12` it was 1410 nM; in that of `CCCCN(CC)Cc1c(C(F)(F)F)nc2n(-c3c(C)cc(C)cc3C)c3ccccc3n12`, 704 nM; in that of `Cc1cc(C)c(-n2c3ccccc3n3c(CN(C)Cc4ccccc4)c(C(F)(F)F)nc23)c(C)c1`, 573 nM.
With `CCCN(Cc1c(CC)nc2n(-c3c(C)cc(C)cc3C)c3ccc(F)cc3n12)CC1CC1`, in data set [1], the Ki was 150 nM.
On to `C=CCN(CC=C)Cc1c(C(F)(F)F)nc2n(-c3c(C)cc(C)cc3C)c3ccccc3n12`, for which, in data set [1], the affinity corresponds to a Ki of 138 nM.
Take `CCCN(CCC1CC1)Cc1c(C(F)(F)F)nc2n(-c3c(C)cc(C)cc3C)c3ccccc3n12`: the inhibition constant (Ki) in data set [1] was found to be 362 nM.
For `CCCN(Cc1c(CC)nc2n(-c3c(C)cc(C)cc3C)c3ccccc3n12)CC1CC1`, in [1], affinity was put at a Ki of 21 nM.
In data set [1], `CCCN(CCc1ccccc1)Cc1c(C(F)(F)F)nc2n(-c3c(C)cc(C)cc3C)c3ccccc3n12` gave a Ki of 250 nM.
`CCCN(Cc1c(C(F)(F)F)nc2n(-c3c(C)cc(C)cc3C)c3ccccc3n12)CC1CCC1` gave a Ki in data set [1] of 26 nM.
For the compound `CCCN(CC1CC1)C(=O)c1c(C)nc2n(-c3c(C)cc(C)cc3C)c3ccccc3n12`, affinity in data set [1] was put at a Ki of 360 nM.
`Cc1cc(C)c(-n2c3ccccc3n3c(CN(CCC4CC4)CC(F)(F)F)c(C(F)(F)F)nc23)c(C)c1` displayed a Ki in data set [1] of 653 nM.
In data set [1], `CCCN(Cc1c(C(F)(F)F)nc2n(-c3c(C)cc(C)cc3C)c3ccccc3n12)CC(F)(F)F` gave a Ki of 75 nM.
Consider `CCCN(Cc1ccccc1)Cc1c(C(F)(F)F)nc2n(-c3c(C)cc(C)cc3C)c3ccccc3n12`, for which the affinity in data set [1] corresponds to a Ki of 4050 nM.
The compound `CCCN(CCc1ccccc1)Cc1c(C(F)(F)F)nc2n(-c3ccc(C(C)C)cc3Br)c3ccccc3n12` came in with an inhibition constant Ki in data set [1] of 410 nM.
Regarding `CCCN(Cc1c(C(F)(F)F)nc2n(-c3ccc(C(C)C)cc3Br)c3ccccc3n12)CC1CC1`, the affinity in data set [1] corresponds to a Ki of 150 nM.
On the same count and under the same terms, the result for `Cc1cc(C)c(-n2c3ccccc3n3c(CN(CCC(F)(F)F)CC(F)(F)F)c(C(F)(F)F)nc23)c(C)c1` reads 291 nM.
In data set [1], `Cc1cc(C)c(-n2c3ccccc3n3c(CN(CCC(F)(F)F)CC4CC4)c(C(F)(F)F)nc23)c(C)c1` showed a Ki of 13 nM.
`CCCCN(Cc1ccccc1)Cc1c(C(F)(F)F)nc2n(-c3c(C)cc(C)cc3C)c3ccccc3n12` returned an inhibition constant (Ki) in [1] of 7710 nM.
Consider `Cc1cc(C)c(-n2c3ccccc3n3c(CN(CC4CCC4)CC(F)(F)F)c(C(F)(F)F)nc23)c(C)c1`, for which the Ki in data set [1] was 53 nM.
Compound `CC(C)c1ccc(-n2c3ccccc3n3c(CN(CC4CC4)CC4CC4)c(C(F)(F)F)nc23)c(Br)c1` gave an inhibition constant Ki in [1] of 54 nM.
With `CCCN(Cc1c(C(F)(F)F)nc2n(-c3c(C)cc(C)cc3C)c3ccccc3n12)CC(F)(F)C(F)(F)F`, the inhibition constant Ki in [1] was 75 nM.
Same read-out and setting: in the case of `CCCN(Cc1c(C)nc2n(-c3c(C)cc(C)cc3C)c3ccc(F)cc3n12)CC1CC1` it was 59 nM; in that of `Cc1cc(C)c(-n2c3ccccc3n3c(CN(CCc4ccccc4)CCc4ccccc4)c(C(F)(F)F)nc23)c(C)c1`, 333 nM; in that of `CCCN(CCc1ccccc1)Cc1c(C(F)(F)F)nc2n(-c3ccc(Cl)cc3Cl)c3ccccc3n12`, 1600 nM.
Compound `CCN(Cc1ccccc1)Cc1c(C(F)(F)F)nc2n(-c3c(C)cc(C)cc3C)c3ccccc3n12` showed a Ki in data set [1] of 2770 nM.
The same measure, in the same setting: the result for `CCCN(CC1CC1)C(=O)c1c(CC)nc2n(-c3c(C)cc(C)cc3C)c3ccccc3n12` reads 570 nM.
As to `CCCN(Cc1c(C(F)(F)F)nc2n(-c3ccc(Cl)cc3Cl)c3ccccc3n12)CC1CC1`, the Ki in data set [1] stood at 370 nM.
As for `Cc1cc(C)c(-n2c3ccccc3n3c(CN(CCC4CC4)CCC(F)(F)F)c(C(F)(F)F)nc23)c(C)c1`, in [1], the inhibition constant (Ki) amounted to 457 nM.
Regarding `Cc1cc(C)c(-n2c3ccccc3n3c(CN(CC4CC4)CC4CC4)c(C(F)(F)F)nc23)c(C)c1`, in data set [1], the affinity corresponds to a Ki of 11 nM.
As for `CCCN(CCC(F)(F)F)Cc1c(C(F)(F)F)nc2n(-c3c(C)cc(C)cc3C)c3ccccc3n12`, in data set [1], affinity was put at a Ki of 68 nM.
With `FC(F)(F)c1nc2n(-c3ccc(Cl)cc3Cl)c3ccccc3n2c1CN(CC1CC1)CC1CC1`, the affinity in data set [1] corresponds to a Ki of 240 nM. Against the preceding compound, the Ki is about 3.5-fold higher.
The same measure, in the same setting: in the case of `Cc1cc(C)c(-n2c3ccccc3n3c(CN(CCc4ccccc4)CC(F)(F)F)c(C(F)(F)F)nc23)c(C)c1` it was 744 nM; in that of `CCN(Cc1c(C(F)(F)F)nc2n(-c3c(C)cc(C)cc3C)c3ccccc3n12)CC1CC1`, 28 nM.
`Cc1cc(C)c(-n2c3ccccc3n3c(CN(CCc4ccccc4)CCC(F)(F)F)c(C(F)(F)F)nc23)c(C)c1` had a Ki in data set [1] of 618 nM.
On the same count and under the same terms, the result for `CCCN(CC1CC1)C(=O)c1c(C)nc2n(-c3c(C)cc(C)cc3C)c3ccc(F)cc3n12` reads 1180 nM; that for `CCCN(Cc1c(C)nc2n(-c3c(C)cc(C)cc3C)c3ccccc3n12)CC1CC1`, 20 nM.
On the same count and under the same terms, the result for `Cc1cc(C)c(-n2c3ccccc3n3c(CN(CC4CC4)CC(F)(F)C(F)(F)F)c(C(F)(F)F)nc23)c(C)c1` reads 34 nM; that for `CCCN(CC1CC1)C(=O)c1c(C(F)(F)F)nc2n(-c3c(C)cc(C)cc3C)c3ccccc3n12`, 3560 nM.
